# High-throughput results (PubChem)
# PostGolgi yeast – phenotypic screen on post-Golgi transport, primary screen | 98,000 compounds, 0.9% hits | post-Golgi transport phenotypic cell assay | inhibition, % at 10 µM;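 also: yeast cells grown in 1536-well plates; yeast grown about 18 h at 30C before absorbance read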
# Ecoli WT expand – growth inhibitors of wild-type E. coli, primary screen, strain BW25113, expanded library, OD600. 98,000 compounds, 0.15% hits. growth inhibition, % at 100 µM. OD600 absorbance;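 active = growth inhibition above about 50% at one test dose, limit read from the data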;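 also: growth measured after 20 h incubation at 37 °C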
# HePTP inh – inhibitors of human HePTP phosphatase, primary screen, biochemical, absorbance, leukemia target | Tyrosine-protein phosphatase non-receptor type 7 (Homo sapiens), P35236 | recombinant HePTP phosphatase activity, OD absorbance | inhibition, % at 20 µM | 110,000 compounds, 0.64% hits | AID 521, 2006; in the data active = inhibition above about 50%;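 also: plate controls were vehicle for no effect and reference inhibitor for full effect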
# Target sequence (P35236 whole entry, looked up): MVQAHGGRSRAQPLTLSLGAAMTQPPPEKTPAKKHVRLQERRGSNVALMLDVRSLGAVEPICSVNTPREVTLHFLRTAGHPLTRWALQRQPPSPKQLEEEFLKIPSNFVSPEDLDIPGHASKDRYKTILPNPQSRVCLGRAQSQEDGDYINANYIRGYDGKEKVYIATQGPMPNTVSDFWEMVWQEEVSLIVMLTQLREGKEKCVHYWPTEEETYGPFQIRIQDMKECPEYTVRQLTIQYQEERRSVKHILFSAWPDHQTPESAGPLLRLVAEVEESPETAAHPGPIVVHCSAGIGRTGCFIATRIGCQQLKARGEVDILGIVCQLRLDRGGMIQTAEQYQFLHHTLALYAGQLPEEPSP
# PostGolgi ctrl – growth inhibition of yeast control strain, primary screen, counter-screen for post-Golgi transport modulator project; efflux-deficient yeast background strain, growth absorbance A615, 16 h; inhibition, % at 10 µM; 98,000 compounds, 5% hits; AID 738, 2007
# tolC growth inh – growth inhibitors of E. coli tolC mutant, primary screen, strain BW25113 ΔtolC::kan, 384-well | OD615 | growth inhibition, % at 10 µM (by protocol) | AID 573, 2007 | 65,000 compounds, 2.2% hits;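 active = growth inhibition at or above a cutoff equal to the mean over every tested compound plus 3 SD, cut at about 60% in these data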;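 also: growth measured after 20 h incubation at 37 °C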
#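 Signal: optical density read at 615 nm; Assay system: E. coli ΔtolC::kan strain BW25113; Times: 20 h incubation with compound, 37 °C; Dosing: 10 µM final, single dose.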
# PLAP activator – PLAP enzyme activators, biochemical, luminescence, HTS. 96,000 compounds, 1.2% hits. AID 696, 2007. activation fold at 20 µM. purified PLAP enzyme, luminescent substrate read-out; stronger effect = higher value. Alkaline phosphatase, placental type (Homo sapiens), P05187; in the data active = activation fold above about 2
# Numbers without * were called inactive; . = no result shown. Shown are actives, neighbours in structure and some others; about 5.4% of the full set was active somewhere. Rule as the data show it, unless noted: active = inhibition above about 30%; inactive = the rest.
SMILES,PostGolgi yeast,Ecoli WT expand,HePTP inh,PostGolgi ctrl,tolC growth inh,PLAP activator
O=C(Nc1ccc([N+](=O)[O-])cc1)c1ccc(Cl)cc1Cl,.,.,-8.4,.,.,.
Cc1ccc(S(=O)(=O)Nc2ccc3c(c2)oc2ccccc23)cc1,.,.,1.5,.,.,.
O=C(NN1C(=O)C2C(C1=O)C1C=CC2C12CC2)c1ccc(Cl)cc1Cl (stereo not given),.,.,3.4,.,.,.
COCCNC(=O)C(c1ccc(F)cc1)N(CC1CCCO1)C(=O)CCC(=O)Nc1ccccn1 (stereo not given),31.4*,-1.0,-2.4,1.0,-9.4,1.2
CCC1CCC/C1=N\NC(=O)c1cc(C)[nH]n1 (stereo not given),-1.1,5.0,.,5.7,.,2.3*
COc1ccc(S(=O)(=O)CCC(=O)NCCc2ccc(C)cc2)cc1,-1.8,2.0,.,-1.0,.,1.6
COC(=O)C1=C(C)N=C2SC(C)C(=O)N2C1c1ccc(C(=O)OC)cc1 (stereo not given),-1.9,14.0,7.0,35.8*,3.8,1.3
CCCC(c1nnnn1Cc1ccc(OC)cc1)N1CCC(C(N)=O)CC1 (stereo not given),6.9,2.0,1.9,9.2,-14.0,1.8
COc1cccc(C2C=C(c3ccc(Br)s3)Nc3ncnn32)c1OC (stereo not given),-6.2,-3.0,6.0,20.7,39.5,1.3
C=CCC1(N(Cc2ccccc2)C(C)=O)CCCCC1,.,.,4.4,.,.,.
C/C(=N\O)c1ccc2c3ccccc3n(C)c2c1,-4.3,1.0,-21.0,30.8*,16.2,0.9
Cc1ccc(C)c(N(CC(=O)NC2CCCC2)C(=O)CCCC(=O)Nc2ccccn2)c1,1.5,5.0,13.1,24.5,-4.0,1.8
Cc1ccccc1OCCNC(=O)c1cccc2ccccc12,.,.,2.8,.,.,.
Cc1ccc(C)c(NC(=S)NNC(=O)c2sccc2C)c1,-2.8,-5.0,.,5.2,.,2.6*
CC1=C/C(=N\N=C2\NC(=O)C(CC(=O)Nc3ccc(C(=O)O)cc3)S2)CC(C)(C)C1 (stereo not given),.,.,103.2*,.,.,.
CCN(CC(=O)NCCc1ccc(S(N)(=O)=O)cc1)Cc1nc2cc(OC)c(OC)cc2c(=O)[nH]1,-5.8,5.0,.,-6.9,.,2.9*
COc1ccc(COC(=O)C2=C(C)NC(=O)NC2c2cc(Cl)c(O)c(OC)c2)cc1 (stereo not given),.,.,-8.3,.,.,.
Cc1nnc(SCC(=O)Nc2nc3c(s2)CC(C)CC3)s1 (stereo not given),-1.6,3.0,-1.0,-3.1,12.2,0.8
Cc1n[nH]c(C)c1CCCCCCOc1ccc(C(C)(C)C)cc1,.,.,-3.8,.,.,.
CCOc1cc(C(=O)Nc2nc3ccccc3[nH]2)cc(OCC)c1OCC,.,.,10.8,.,.,.
O=C(c1ccc(Cl)cc1Cl)C1(n2cncn2)Oc2ccccc2C1O (stereo not given),100.2*,-1.0,7.8,96.0*,11.6,0.9
N#Cc1ccc(NC(=O)Nc2ccc(Cl)cc2)cc1,16.3,48.0,-12.4,74.4*,89.9*,0.9
COc1ccc2oc(=O)c(-c3nnc(NCc4ccco4)s3)cc2c1,39.8*,-12.0,4.6,-3.2,9.1,0.9
COc1ccc(N2CCN(C(c3ccccc3OC)c3nnnn3C3CCCC3)CC2)cc1 (stereo not given),2.6,-9.0,6.2,2.5,9.3,1.5
Cc1ccc(Cn2c(SCC(C)C)nc3c2c(=O)n(C)c(=O)n3C)cc1,34.5*,-11.0,2.3,29.5,92.4*,1.1
SMILES,PostGolgi yeast,Ecoli WT expand,HePTP inh,PostGolgi ctrl,tolC growth inh,PLAP activator
COc1ccc(N2C(=O)NC(=O)/C(=C\c3ccc(OCc4cccc(F)c4)c(OC)c3)C2=O)cc1,.,.,6.9,.,.,.
Cc1ccc(C)c(NC(=S)NNC(=O)c2ccc(Br)o2)c1,-24.7,4.0,.,28.2,.,2.3*
Cc1cc(-n2c(C)cc(C(=O)CSc3nnc4sc5ccccc5n34)c2C)no1,15.2,2.0,-2.3,8.9,-5.3,1.1
Cc1cccc(-c2nc(CS(=O)CC(=O)NCCCSC3CCCCC3)c(C)o2)c1 (stereo not given),6.8,-16.0,2.6,15.7,72.7*,1.5
Cc1cc(C)n(CCOc2ccc(Cl)cc2Cl)n1,10.5,-1.0,10.1,35.0*,25.5,0.9
CCCOc1c(Cl)cc(/C=C2/SC(=S)NC2=O)cc1OC,.,.,-2.1,.,.,.
CCOc1ccccc1NC(=O)c1cc(CC(C)C)oc1C,6.1,6.0,-5.6,22.5,75.2*,0.9
COc1ccc(/C=N/n2c(SC)nnc2-c2ccccc2)cc1C,-1.3,-5.0,-9.7,42.9*,86.9*,1.2
CCCN(CCC)S(=O)(=O)c1ccc(C(=O)Nc2nnc(CSC)o2)cc1,12.2,6.0,8.8,12.0,98.8*,1.1
CCOC(=O)C1Cn2c(nc3c(c2=O)C2(CCCC2)Cc2ccccc2-3)S1 (stereo not given),-2.6,-6.0,-2.0,37.9*,17.0,1.5
Cc1ccc(S(=O)(=O)Oc2ccc(/C=C3/SC(=S)N(C)C3=O)cc2)cc1,.,.,-4.0,.,.,.
Cc1ccccc1NC(=O)c1ccc(C)c(S(=O)(=O)NCc2ccccc2)c1,.,.,-3.3,.,.,.
CCn1c(CSc2nc3ccccc3[nH]2)n[nH]c1=S,2.0,8.0,6.4,3.0,-8.5,2.2*
COc1cccc(NC(=O)[C@@H]2CCCN2C(=O)C2CCN(S(=O)(=O)c3ccc(C)cc3)CC2)c1,1.6,0.0,-5.9,-2.5,0.2,2*
COc1ccc(NS(=O)(=O)c2ccc(N/C=C\C(=O)c3ccccc3)cc2)nn1,.,.,8.0,.,.,.
O=C(NNC(=S)NC(=O)c1cccnc1)c1ccccc1,-9.1,53.0*,.,-7.0,.,2.1*
CCCOc1ccc(N2C(=O)CC(N3CCN(c4cccc(C(F)(F)F)c4)CC3)C2=O)cc1 (stereo not given),.,.,-0.5,.,.,.
CCCC(=O)c1ccc(N2CCCCCC2)c(F)c1,-1.4,-8.0,7.5,2.1,67.7*,1.1
O=C1NC(=S)N(c2cccc(Br)c2)C(=O)/C1=C\c1ccc(-c2ccccc2[N+](=O)[O-])o1,.,.,11.2,.,.,.
Cc1sc2nc(CN(Cc3cccs3)C(=O)NC3CCCCC3)[nH]c(=O)c2c1C,-4.6,-15.0,5.0,42.8*,89.3*,1.8
CN(C)S(=O)(=O)Nc1ccc2c(c1)Cc1ccccc1-2,15.2,0.0,10.2,11.4,-26.3,0.9
Cc1ccccc1N(CC(=O)NCCSC1CCCCC1)S(=O)(=O)c1ccccc1,1.0,-17.0,.,49.4*,.,1
O=C(Cc1ccccc1)Nc1nc(-c2ccccc2)cs1,.,.,-12.9,.,.,.
C/C(=C\C(=O)ONC(=O)c1ccccc1)NC(C)C,.,.,-1.2,.,.,.
